Results on two molecules are retold here after ChEMBL document CHEMBL5038582, “Adamantyl Isothiocyanates as Mutant p53 Rescuing Agents and Their Structure-Activity Relationships” (J Med Chem, 2021).

Active and inactive are the calls of the source. No cut-off for these calls is given here.

Experiment [1] deals with MCF7. The experiment is described as follows: Upregulation of p53 mRNA expression in human MCF7 cells at 6 uM measured after 4 hrs by qRT-PCR analysis. Type of experiment: functional, cell-based. Summed up:
(§1)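 Cells treated with DMSO or 6 µM test compound for 4 h. RNA extracted, cDNA synthesised, transcript measured by TaqMan qRT-PCR and normalised to GAPDH. Averages from triplicates of repeated experiments, with standard deviation.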
Background: In qPCR the cycle at which signal appears reflects the starting amount.

The subject of experiment [2] is MCF7. In words: Induction of apoptosis in human MCF7 cells expressing wild type p53 assessed as decrease in level of uncleaved PARP1 level at 6 to 12 uM measured after 24 hrs by western blotting analysis. It counts as functional, cell-based. The following applies: dose 6-12 µM. The method, boiled down: (§2)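 Cells treated with DMSO or compound at 6 or 12 µM for 24 h, then lysed in Tris-Cl pH 8.0/NaCl/glycerol/NP-40/EDTA buffer with protease inhibitors. 100 µg lysate resolved on 4-12% SDS-PAGE and blotted to PVDF. Probed with anti-PARP or anti-caspase 3, then HRP secondary and ECL. GAPDH reprobe as control.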
On the technique in general: A western blot detects proteins with antibodies after separation by electrophoresis.

The subject of experiment [3] is MDA-MB-468. In words: Antiproliferative activity against human MDA-MB-468 cells expressing p53 R273H mutant assessed as inhibition of cell growth incubated for 24 to 72 hrs by WST-1 assay. It counts as functional, cell-based. The method, boiled down: (§3)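 WST-1 proliferation assay. Compound diluted in DMSO and added to cells at 1% DMSO final. 4,000 cells/well in duplicate; DMSO-only wells as control, cell-free medium wells for background.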
A general note: Tetrazolium assays rely on reduction of a dye to a coloured formazan, in cell work by metabolically active cells.

Experiment [4] relates to MCF7. The experiment is described as follows: Inhibition of colony formation in human MCF7 cells expressing wild type p53 assessed as decrease in number of colonies at 1.5 to 24 uM incubated for 24 hrs followed by incubation in fresh medium for 10 days by methylene blue staining based analysis. Type of experiment: functional, cell-based. The following applies: dose 1.5-24 µM. The method, boiled down:
(§4)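 500 cells/well seeded 24 h before treatment. Cells exposed to compound or DMSO control for 24 h at 37 °C, then grown 10 days at 37 °C in RPMI with 10% FBS. Colonies fixed in methanol, stained with methylene blue and counted. Survival expressed as percent of DMSO control.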

Experiment [5] deals with MDA-MB-468. In words: Induction of apoptosis in human MDA-MB-468 cells expressing p53 R273H mutant assessed as increase in level of cleaved PARP1 level at 6 to 12 uM measured after 24 hrs by western blotting analysis. Type of experiment: functional, cell-based. The following applies: dose 6-12 µM. The method, boiled down: as §2
Experiment [6] concerns the target Cellular tumor antigen p53 (Homo sapiens) (UniProt P04637). In words: Activation of p53 in human MCF7 cells assessed as increase in NOXA mRNA expression at 6 uM incubated for 4 hrs by qRT-PCR analysis. Type of experiment: cell-based. The following applies: filed as activator. The method, boiled down:
as §1

In experiment [7] the test system is Cellular tumor antigen p53 (Homo sapiens), P04637 [R280K]. In words: Reactivation of transactivation function to p53 R280K mutant in human MDA-MB-231 cells assessed as increase in p21 mRNA expression at 6 uM incubated for 4 hrs by qRT-PCR analysis. The following applies: filed as activator. It counts as cell-based. The method, boiled down: as §1
Experiment [8] concerns MCF7. In words: Antiproliferative activity against human MCF7 cells expressing WT p53 assessed as inhibition of cell growth at 10 to 50 uM incubated for 24 to 72 hrs by WST-1 assay. The following applies: dose 10-50 µM, time 24-72 hrs. Type of experiment: functional, cell-based. Summed up:
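WST-1 proliferation assay. Compound diluted in DMSO so that 10 μl of stock in 1 ml of cells (40,000 cells/ml) gives the test concentration at 1% DMSO. Cells plated at 4,000/well in duplicate and incubated at 37 °C for 24 h or 72 h. Result given as % of the 1% DMSO control.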

The subject of experiment [9] is MCF7. In words: Induction of apoptosis in human MCF7 cells expressing wild type p53 assessed as increase in cleaved PARP1 level at 6 to 12 uM measured after 24 hrs by western blotting analysis. The following applies: dose 6-12 µM. It counts as functional, cell-based. The method, boiled down:
as §2

For experiment [10], the system named is MDA-MB-231. In words: Induction of apoptosis in human MDA-MB-231 cells expressing p53 R280K mutant assessed as decrease in level of uncleaved caspase 3 level at 6 to 12 uM measured after 24 hrs by western blotting analysis. Type of experiment: functional, cell-based. The following applies: dose 6-12 µM. The method, boiled down: as §2
The subject of experiment [11] is MDA-MB-231. In words: Antiproliferative activity against human MDA-MB-231 cells expressing p53 R280K mutant assessed as inhibition of cell growth incubated for 24 hrs by WST-1 assay. The following applies: MDA-MB-231, 24 h. It counts as functional, cell-based. The method, boiled down:
as §3

The subject of experiment [12] is Cellular tumor antigen p53 (Homo sapiens), P04637 [R273H]. In words: Reactivation of transactivation function to p53 R273H mutant in human MDA-MB-468 cells assessed as increase in NOXA mRNA expression at 6 uM incubated for 4 hrs by qRT-PCR analysis. Type of experiment: cell-based. The following applies: filed as activator. The method, boiled down: as §1
In experiment [13] the test system is MDA-MB-231. In words: Inhibition of colony formation in human MDA-MB-231 expressing p53 R280K mutant assessed as decrease in number of colonies at 1.5 to 24 uM incubated for 24 hrs followed by incubation in fresh medium for 10 days by methylene blue staining based analysis. It counts as functional, cell-based. The following applies: dose 1.5-24 µM. The method, boiled down:
as §4

The subject of experiment [14] is MDA-MB-468. In words: Downregulation of p53 R273H mutant expression in human MDA-MB-468 cells at 6 to 12 uM measured after 24 hrs by immunoblot analysis. Type of experiment: functional, cell-based. The following applies: dose 6-12 µM. The method, boiled down: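 24 h exposure to 6 or 12 μM, DMSO control. Lysis in Tris pH 8.0/NaCl/glycerol/NP-40/EDTA buffer with protease inhibitors. 20 µg (MDA-MB-231, MDA-MB-468) or 50 µg (MCF-7) of lysate run on 4-12% SDS-PAGE. Blot probed with p53 DO-1, GAPDH used for reprobe/loading. Triplicate experiments.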

In experiment [15] the test system is MDA-MB-231. The experiment is described as follows: Downregulation of p53 R280K mutant expression in human MDA-MB-231 cells at 6 to 12 uM measured after 24 hrs by immunoblot analysis. The following applies: dose 6-12 µM.
Experiment [16] has as its target Cellular tumor antigen p53 (Homo sapiens) (UniProt P04637). In words: Activation of p53 in human MCF7 cells assessed as increase in p21 mRNA expression at 6 uM incubated for 4 hrs by qRT-PCR analysis. The following applies: filed as activator. It counts as cell-based. The method, boiled down:
as §1

In experiment [17] the test system is MDA-MB-468. The experiment is described as follows: Induction of apoptosis in human MDA-MB-468 cells expressing p53 R273H mutant assessed as decrease in level of uncleaved caspase 3 level at 6 to 12 uM measured after 24 hrs by western blotting analysis. Type of experiment: functional, cell-based. The following applies: dose 6-12 µM. Summed up:
as §2

A further experiment has as its system CCD-841CoN. The experiment is described as follows: Cytotoxicity against human CCD841 cells harboring wild type p53 assessed as inhibition of cell growth at 10 to 50 uM incubated for 24 to 72 hrs by WST-1 assay. Type of experiment: functional, cell-based. The following applies: dose 10-50 µM, time 24-72 hrs.
The test system of experiment [18] is MDA-MB-231. In words: Induction of apoptosis in human MDA-MB-231 cells expressing p53 R280K mutant assessed as decrease in level of uncleaved PARP1 level at 6 to 12 uM measured after 24 hrs by western blotting analysis. It counts as functional, cell-based. The following applies: dose 6-12 µM. The method, boiled down:
as §2

Experiment [19] concerns MDA-MB-231. In words: Antiproliferative activity against human MDA-MB-231 cells expressing p53 R280K mutant assessed as inhibition of cell growth incubated for 72 hrs by WST-1 assay. It counts as functional, cell-based. The following applies: MDA-MB-231, 72 h. Summed up:
as §3

Experiment [20] concerns the target Cellular tumor antigen p53 (Homo sapiens) (UniProt P04637). The experiment is described as follows: Activation of p53 in human MCF7 cells assessed as increase in MDM2 mRNA expression at 6 uM incubated for 4 hrs by qRT-PCR analysis. It counts as cell-based. The following applies: filed as activator. Summed up:
as §1

The test system of experiment [21] is Cellular tumor antigen p53 (Homo sapiens), P04637 [R273H]. In words: Reactivation of transactivation function to p53 R273H mutant in human MDA-MB-468 cells assessed as increase in MDM2 mRNA expression at 6 uM incubated for 4 hrs by qRT-PCR analysis. Type of experiment: cell-based. The following applies: filed as activator. Summed up:
as §1

In experiment [22] the test system is MDA-MB-231. In words: Effect on p53 R280K mutant mRNA expression in human MDA-MB-231 cells at 6 uM measured after 4 hrs by qRT-PCR analysis. It counts as functional, cell-based. The method, boiled down: as §1

What is called IC50 is the concentration that gives 50% inhibition. Take `S=C=NCCCC12CC3CC(CC(C3)C1)C2`: the outcome (in the experiment on MCF7 [1]; in the experiment on MDA-MB-468 [5]; in experiment [6]; in experiment [7]; in the experiment with MCF7 [8]; in the experiment on MDA-MB-231 [10]) was Active. The result (in [12]; in experiment [16]; in the experiment on MDA-MB-468 [17]; with MDA-MB-231 [18]; in experiment [20]; in experiment [21]) was Active. For the same molecule, the result with MCF7 [2], with MCF7 [9], with CCD-841CoN and in the experiment with MDA-MB-231 [22] was inactive. Moreover, the IC50 in the experiment on MDA-MB-468 [3], in the experiment with MDA-MB-231 [11] and in the experiment on MDA-MB-231 [19] was 12 µM in each case. The inhibition result in the experiment on MCF7 [4], in the experiment on MDA-MB-231 [13] and in the experiment on MDA-MB-468 [14] was “Active” each time. Besides, in the experiment with MDA-MB-231 [15], the “p53 R280K downregulation (active/not active)” value was “Active”.

Consider `[Se]=C=NCCC12CC3CC(CC(C3)C1)C2`, for which the result (in the experiment on MCF7 [1]; in the experiment on MDA-MB-468 [5]; in experiment [6]; in [7]; with MCF7 [8]; in the experiment with MDA-MB-231 [10]) was Active. The outcome (in experiment [12]; in [16]; with MDA-MB-468 [17]; with MDA-MB-231 [18]; in experiment [20]; in [21]) was Active. Also, the outcome with MCF7 [2], with MCF7 [9], in the experiment on CCD-841CoN and with MDA-MB-231 [22] was inactive. For the same molecule, the IC50 in the experiment on MDA-MB-468 [3], in the experiment on MDA-MB-231 [11] and in the experiment on MDA-MB-231 [19] was 6 µM each time. Besides, the inhibition result with MCF7 [4], with MDA-MB-231 [13] and with MDA-MB-468 [14] was “Active” in each case. Also, in the experiment with MDA-MB-231 [15], the “p53 R280K downregulation (active/not active)” value is “Active”.
